These results are taken from ChEMBL document CHEMBL1157101, “A series of alpha-heterocyclic carboxaldehyde thiosemicarbazones inhibit topoisomerase IIalpha catalytic activity” (J Med Chem, 2010).

Active and inactive are the calls of the source. No cut-off for these calls is given here.

Assay [1] has as its target DNA topoisomerase 2-alpha (Homo sapiens, UniProt P11388). Nature of the assay: Binding affinity to human topoisomerase 2 alpha ATPase domain in presence of ATP. Summed up:
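Surface plasmon resonance. Human Topo IIα ATPase domain immobilised on CM5 chips after activation of surface carboxyl groups. Serial compound dilutions flowed over the chip and sensorgrams recorded. KD obtained by steady-state affinity fitting.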

The target of assay [2] is T1, DNA topoisomerase 1 (Homo sapiens) (UniProt P11387).
T1 sequence (whole entry): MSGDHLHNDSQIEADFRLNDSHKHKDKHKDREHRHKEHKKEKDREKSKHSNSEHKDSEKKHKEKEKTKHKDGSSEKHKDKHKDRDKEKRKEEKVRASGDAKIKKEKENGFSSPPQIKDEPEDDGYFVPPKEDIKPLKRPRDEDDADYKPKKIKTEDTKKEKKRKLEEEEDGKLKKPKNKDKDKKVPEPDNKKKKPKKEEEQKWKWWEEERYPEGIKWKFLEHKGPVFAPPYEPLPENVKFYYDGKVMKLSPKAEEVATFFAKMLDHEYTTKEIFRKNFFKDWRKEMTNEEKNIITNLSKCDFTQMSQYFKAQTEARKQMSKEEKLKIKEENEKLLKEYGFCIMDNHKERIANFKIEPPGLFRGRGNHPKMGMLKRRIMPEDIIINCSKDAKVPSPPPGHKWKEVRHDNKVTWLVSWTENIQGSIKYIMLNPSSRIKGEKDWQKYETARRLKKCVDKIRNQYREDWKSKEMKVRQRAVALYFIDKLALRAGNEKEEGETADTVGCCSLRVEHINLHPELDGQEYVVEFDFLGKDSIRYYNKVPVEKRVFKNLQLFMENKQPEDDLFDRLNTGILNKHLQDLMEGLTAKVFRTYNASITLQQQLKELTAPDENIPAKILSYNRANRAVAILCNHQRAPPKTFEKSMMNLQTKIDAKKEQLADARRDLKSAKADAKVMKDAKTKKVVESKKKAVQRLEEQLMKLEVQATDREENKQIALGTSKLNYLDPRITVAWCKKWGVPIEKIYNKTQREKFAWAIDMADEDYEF
As to the kind of experiment: Inhibition of topoisomerase 1-mediated unwinding of supercoiled DNA assessed as DNA intercalation.

Chain of DNA topoisomerase 2-alpha (P11388 whole entry, the tested form may be a part): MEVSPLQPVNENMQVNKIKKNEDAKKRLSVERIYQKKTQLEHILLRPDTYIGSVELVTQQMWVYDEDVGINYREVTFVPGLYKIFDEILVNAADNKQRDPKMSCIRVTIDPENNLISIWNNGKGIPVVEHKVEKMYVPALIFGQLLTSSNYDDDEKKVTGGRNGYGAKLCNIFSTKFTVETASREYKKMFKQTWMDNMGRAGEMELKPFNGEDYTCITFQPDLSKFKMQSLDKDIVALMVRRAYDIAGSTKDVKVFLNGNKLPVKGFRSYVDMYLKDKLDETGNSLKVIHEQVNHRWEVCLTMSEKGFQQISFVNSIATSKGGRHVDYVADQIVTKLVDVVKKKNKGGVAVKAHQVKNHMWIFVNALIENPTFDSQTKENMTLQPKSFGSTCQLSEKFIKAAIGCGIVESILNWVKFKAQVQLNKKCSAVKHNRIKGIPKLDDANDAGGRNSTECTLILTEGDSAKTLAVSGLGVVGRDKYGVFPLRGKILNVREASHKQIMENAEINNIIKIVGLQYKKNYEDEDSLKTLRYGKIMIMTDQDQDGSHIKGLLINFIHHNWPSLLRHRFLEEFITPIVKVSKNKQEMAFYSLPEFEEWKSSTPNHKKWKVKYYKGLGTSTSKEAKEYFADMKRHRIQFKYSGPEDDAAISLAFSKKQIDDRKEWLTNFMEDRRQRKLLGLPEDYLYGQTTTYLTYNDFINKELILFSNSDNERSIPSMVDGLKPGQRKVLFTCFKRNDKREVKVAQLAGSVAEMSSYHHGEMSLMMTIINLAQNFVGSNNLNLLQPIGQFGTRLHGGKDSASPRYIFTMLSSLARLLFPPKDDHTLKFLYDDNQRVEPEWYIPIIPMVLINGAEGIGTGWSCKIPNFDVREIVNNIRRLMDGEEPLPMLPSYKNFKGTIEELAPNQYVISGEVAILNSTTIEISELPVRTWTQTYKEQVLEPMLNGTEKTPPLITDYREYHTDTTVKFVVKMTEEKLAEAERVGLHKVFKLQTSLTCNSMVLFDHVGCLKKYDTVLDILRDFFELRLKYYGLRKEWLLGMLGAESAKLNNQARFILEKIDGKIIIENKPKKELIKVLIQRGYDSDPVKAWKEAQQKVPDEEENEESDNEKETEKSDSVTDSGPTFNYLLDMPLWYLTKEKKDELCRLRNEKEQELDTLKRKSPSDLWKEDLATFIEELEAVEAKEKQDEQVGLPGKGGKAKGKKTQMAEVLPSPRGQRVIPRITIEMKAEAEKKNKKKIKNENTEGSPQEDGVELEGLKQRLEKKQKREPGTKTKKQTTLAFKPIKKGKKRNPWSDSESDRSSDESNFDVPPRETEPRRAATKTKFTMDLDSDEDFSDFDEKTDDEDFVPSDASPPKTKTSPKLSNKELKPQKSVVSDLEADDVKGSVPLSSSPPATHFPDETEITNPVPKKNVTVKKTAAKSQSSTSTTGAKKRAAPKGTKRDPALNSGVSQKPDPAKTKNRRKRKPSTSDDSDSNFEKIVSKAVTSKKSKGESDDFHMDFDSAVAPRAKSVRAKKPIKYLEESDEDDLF

For `CN(C)C(=S)N/N=C/c1ccc2ccccc2n1`, in assay [1], the outcome was inactive. Moreover, in assay [2], the inhibition entry is “inactive”.
